Data set [1] deals with Stimulator of interferon genes protein (Homo sapiens), Q86WV6 [R71H,G230A,R293Q]. Nature of the data set: Activation of human STING HAQ mutant expressed in HEK293T cells assessed as phosphorylation of IRF-3 at (Ser396) at 10 uM incubated for 2 hrs and measured by Western blot analysis. The format is cell-based. The note with it: filed as activator. In outline:
(§1)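 HEK293T clones stably carrying each human STING variant, picked by blasticidin selection and limiting dilution. 5 x 10^5 cells were exposed to compound at 10μM for 2 h, lysed in RIPA with phosphatase and protease inhibitors, and 10 μg protein run on 10% SDS-PAGE. Immunoblots probed for pSTING (Ser366), pIRF3 (Ser396), total STING, IRF3 and actin, detected by ECL.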
On the technique in general: In western blotting, separated proteins are transferred to a membrane and probed.

Data set [2] deals with Stimulator of interferon genes protein (Homo sapiens), Q86WV6 [UNDEFINED MUTATION]. The data set can be described thus: Activation of human STING R232 in human dendritic cells assessed as induction of CD83 measured by qt-PCR analysis. The format is cell-based. The note with it: Dendritic cell, filed as activator. The method, boiled down: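 PBMC isolated on Histopaque 1077, ACK-lysed, monocytes purified by MACS. Monocytes at 1 x 10^6 cells/ml in RPMI/10% FBS with 100ng/ml GMCSF and 50ng/ml IL4, 37 °C, 5% CO2, for 24–36 h. Compound added (1% DMSO final) for 6 h. CD86 and CD83 read by qPCR as fold of vehicle-treated cells.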

Data set [3] is described as follows: Chemical stability of compound in buffer at pH 3 to 8.
Data set [4] addresses T1, Stimulator of interferon genes protein (Homo sapiens, UniProt Q86WV6). The data set can be described thus: Activation of human STING in human PBMC cells assessed as induction of TNFalpha expression at 10 uM measured by qt-PCR analysis. It counts as cell-based. To be noted: filed as activator. The method, boiled down: (§2)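 2 x 10^5 freshly isolated human PBMC from healthy donors, separated on Histopaque, given a single compound concentration. Harvested early (6 hr) or late (20h). Cytokine mRNA read by qRT-PCR as relative normalized expression (fold) against vehicle-treated cells.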

The test system of data set [5] is HEK293T. The data set can be described thus: Activation of human STING R232H mutant expressed in HEK293T cells assessed as phosphorylation at (Ser366) upto 10 uM incubated for 2 hrs and measured by Western blot analysis. It counts as cell-based. To be noted: filed as activator, dose microM <=10, time 2.0 hrs. In outline:
as §1

Data set [6] in a line: AUC in BALB/c mouse at 5 mg/kg, iv measured up to 24 hrs by LC-MS/MS analysis. It counts as ADME, organism-based. Set-up: route intravenous, dose 5 mg/kg, time <=24. The note with it: in vivo. The method, boiled down: (§3)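 Overnight-fasted mice, n=3 per group, single dose by lateral tail vein (iv) or oral gavage (po). Retro-orbital blood under isoflurane at 2 min–24 h (iv) or 5 min–24 h (po). Plasma spun at 1500 x g, 15 min, 4 °C, stored -80 °C, then analysed by LCMS.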

Another data set deals with CCRF-SB. The data set can be described thus: Activation of human wild type STING R232 expressed in CCRF-SB cells assessed as phosphorylation at (Ser396) at 10 uM incubated for 2 hrs and measured by Western blot analysis. The note with it: filed as activator.
Data set [7] has as its system Stimulator of interferon genes protein (Homo sapiens), Q86WV6 [G230A,R293Q]. Nature of the data set: Activation of human STING AQ mutant expressed in HEK293T cells assessed as phosphorylation at (Ser366) at 10 uM incubated for 2 hrs and measured by Western blot analysis. The format is cell-based. To be noted: filed as activator. In outline:
as §1

Data set [8] in a line: Half life in BALB/c mouse at 5 mg/kg, iv measured up to 24 hrs by LC-MS/MS analysis. The format is ADME, organism-based. The note with it: in vivo. In outline:
as §3

Data set [9] has as its target T1, Stimulator of interferon genes protein. Nature of the data set: Activation of wild-type human STING expressed in HEK293T cells assessed as IRF3 reporter activation measured after 20 hrs by luciferase reporter gene assay. The format is cell-based. On the technique in general: A reporter such as luciferase makes a cellular process visible.
The test system of data set [10] is HEK293T. The data set can be described thus: Activation of human STING H232 mutant expressed in HEK293T cells assessed as phosphorylation at (Ser366) at 10 uM incubated for 2 hrs and measured by Western blot analysis. The format is cell-based. The note with it: filed as activator. The method, boiled down:
as §1

Data set [11] can be described thus: Oral bioavailability in BALB/c mouse at 10 mg/kg measured up to 24 hrs by LC-MS/MS analysis. The format is ADME, organism-based. To be noted: in vivo. The method, boiled down:
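Overnight-fasted mice, randomized, n=3 per group, each given a single dose by lateral tail vein (iv) or oral gavage. Blood (50 μl per point, under isoflurane) was taken from the retro-orbital plexus. Sampling was at 2 min–24 h after iv and 5 min–24 h after oral dosing. Plasma was separated at 1500 x g for 15 min at 4 °C, stored at -80 °C, and analysed by LCMS.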

The test system of the next data set is B16-F10. The data set can be described thus: Cytotoxicity against mouse B16 F10 cells at 5 to 10 uM. The format is cell-based. The note with it: b16-f10, 10 µM, dose 5-10 µM.
The test system of data set [12] is HEK293T. The data set can be described thus: Activation of human STING R232H mutant expressed in HEK293T cells assessed as phosphorylation of IFR3 at (Ser396) upto 10 uM incubated for 2 hrs and measured by Western blot analysis. It counts as cell-based. To be noted: filed as activator, dose microM <=10, time 2.0 hrs. The method, boiled down: as §1
For data set [13], the system named is HEK293T. The data set can be described thus: Induction of STING R232H mutant (unknown origin) expressed in HEK293T cells assessed as increase in luciferase coupled ISG54-ISRE activity incubated for 18 hrs luciferase reporter gene assay. It counts as cell-based. To be noted: Homo sapiens, filed as activator.
Data set [14] deals with T1, Stimulator of interferon genes protein. Nature of the data set: Activation of human STING in human PBMC cells assessed as induction of CXCL10 expression at 10 uM incubated upto 24 hrs and measured by qt-PCR analysis. It counts as cell-based. To be noted: filed as activator, time hrs <=24. The method, boiled down: as §2
Data set [15] has as its system Stimulator of interferon genes protein (Homo sapiens), Q86WV6 [UNDEFINED MUTATION]. Nature of the data set: Activation of human STING R232 in human CCRF-SB cells assessed as phosphorylation at (Ser366) at 10 uM incubated for 2 hrs and measured by Western blot analysis. The format is cell-based. The note with it: filed as activator. The method, boiled down:
(§4)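 Tumor cell lines or human primary cells carrying endogenous STING variants; STING KO cells as control. 10µM for 2 h, then lysed in RIPA with phosphatase and protease inhibitors. 10 μg protein on 10% SDS-PAGE, blotted for pSTING (Ser366), pIRF3 (Ser396), STING, IRF3 and actin, ECL detection.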

Data set [16] can be described thus: Stability in mouse plasma at 37 degC by LC-MS/MS analysis. The format is ADME, cell-free. In outline:
(§5)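 Compound at 10 μM was incubated in mouse or human plasma at 37°C and its stability assessed.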

Data set [17] concerns the target T1, Stimulator of interferon genes protein. The data set can be described thus: Activation of human STING in human PBMC cells assessed as induction of CCL20 expression at 10 uM measured by qt-PCR analysis. The note with it: filed as activator. It counts as cell-based. In outline: as §2
The nature of data set [18]: Stability in human plasma at 37 degC by LC-MS/MS analysis. It counts as ADME, cell-free. In outline:
as §5

Data set [19] has as its target T1, Stimulator of interferon genes protein. The data set can be described thus: Activation of human STING expressed in human PBMC cells assessed as phosphorylation of IRF3 at (Ser396) at 10 uM incubated for 2 hrs and measured by Western blot analysis. To be noted: filed as activator. It counts as cell-based. In outline: as §4
The test system of another data set is HeLa. The data set can be described thus: Cytotoxicity against human HeLa cells at 5 to 10 uM. To be noted: dose 5-10 µM. The format is cell-based.
Data set [20] deals with HEK293T. The data set can be described thus: Activation of human STING H232 mutant expressed in HEK293T cells assessed as phosphorylation of IRF-3 at (Ser396) at 10 uM incubated for 2 hrs and measured by Western blot analysis. To be noted: filed as activator. It counts as cell-based. The method, boiled down: as §1
In data set [21] the target is T1, Stimulator of interferon genes protein. The data set can be described thus: Activation of human STING expressed in human PBMC cells assessed as phosphorylation at (ser366) at 10 uM incubated for 2 hrs and measured by Western blot analysis. It counts as cell-based. To be noted: filed as activator. In outline:
as §4

Experimental findings from ChEMBL document CHEMBL4732051, “The discovery of potent small molecule activators of human STING” (Eur J Med Chem, 2021) are described below.

The source made the active and inactive calls.

T1 sequence (Q86WV6 whole entry): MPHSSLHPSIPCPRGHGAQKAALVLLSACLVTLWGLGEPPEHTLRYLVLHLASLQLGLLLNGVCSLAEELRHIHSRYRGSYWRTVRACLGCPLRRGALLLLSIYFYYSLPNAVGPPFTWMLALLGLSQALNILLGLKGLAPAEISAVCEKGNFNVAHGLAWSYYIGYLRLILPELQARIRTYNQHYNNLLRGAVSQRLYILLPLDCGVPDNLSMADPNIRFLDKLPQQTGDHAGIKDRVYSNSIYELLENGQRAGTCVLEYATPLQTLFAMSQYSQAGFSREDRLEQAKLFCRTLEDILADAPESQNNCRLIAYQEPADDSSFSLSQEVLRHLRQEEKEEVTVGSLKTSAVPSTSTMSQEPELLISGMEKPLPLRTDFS
Sequence of Stimulator of interferon genes protein (Homo sapiens), Q86WV6 [UNDEFINED MUTATION] (Q86WV6 whole entry, looked up, change not shown): as the sequence (Q86WV6 whole entry) above
Sequence of Stimulator of interferon genes protein (Homo sapiens), Q86WV6 [R71H,G230A,R293Q] (Q86WV6 whole entry R71H/G230A/R293Q): as the sequence (Q86WV6 whole entry) above, with R71H, G230A, R293Q counted along it
Sequence of Stimulator of interferon genes protein (Homo sapiens), Q86WV6 [G230A,R293Q] (Q86WV6 whole entry G230A/R293Q): as the sequence (Q86WV6 whole entry) above, with G230A, R293Q counted along it

By AUC is commonly meant concentration integrated over time. Lower therefore signals low exposure. A word on the half-life: it is the time needed for the level to fall by half in the phase considered. A high value points to slow decline. As usually defined, the EC50 is the concentration that produces a half-maximal response. In general, bioavailability refers to dose-corrected exposure relative to a reference, in per cent. Higher therefore signals much systemic uptake. Turning to `CC1(C)C(=O)N(Cc2c(F)cccc2Cl)c2cc(C(=O)NCc3c(F)cc(F)cc3F)ccc21`, the result (in data set [1]; in data set [2]; in [4]; with CCRF-SB; in data set [7]; with HEK293T [10]) was Active. In addition, the result (in the data set with HEK293T [13]; in data set [14]; in [15]; in data set [17]; in data set [19]; in the data set on HEK293T [20]) was Active. In addition, the result in [21] was Active. The Stabilty entry in data set [3], in data set [16] and in [18] was “Stable” throughout. Also, the Activity result in the data set with HEK293T [5] was “Dose-dependent effect”; in the data set on B16-F10, “Non-Toxic”; with HEK293T [12] it was “Dose-dependent effect”; in the data set with HeLa it was “Non-Toxic”. The AUC at 24 h in data set [6] turned out to be 1220 ng·h/mL. The half-life in [8] is 1.41 h. Besides, the EC50 in data set [9] is 0.185 µM. The molecule also displayed a bioavailability in [11] of 86%.
